According to ChEMBL document CHEMBL3994569, “Synthesis, anti-varicella-zoster virus and anti-cytomegalovirus activity of quinazoline-2,4-diones containing isoxazolidine and phosphonate substructures” (Eur J Med Chem, 2017):

Assays:
HeLa = assay: Anti-proliferative activity against human HeLa cells measured after 4 days by coulter counter method; format: ADME, cell-based; conditions: Homo sapiens, HeLa, 96 h
Method in brief: (§1)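 Cells at 300,000–500,000 cells/mL, combined 1:1 by volume with compound dilutions, incubated at 37 °C: L1210 for two days, CEM for three days, HeLa for four days. Cells counted by Coulter counter.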

Human alphaherpesvirus 3 [1] = assay: Antiviral activity against thymidine kinase expressing Varicella-Zoster virus OKA infected in HEL cells assessed as reduction in virus plaque formation; format: functional, cell-based, strain Oka vaccine; conditions: Human alphaherpesvirus 3, strain Oka vaccine, HEL
Method in brief: (§2)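 Confluent HEL fibroblast cultures were infected with VZV at an input of 100 PFU and incubated with varying compound concentrations. Plaques were counted once plaque formation was complete in untreated infected controls.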

[2] = Cytotoxicity against HEL cells infected with Varicella-Zoster virus assessed as alteration in cell morphology by microscopic method; format: cell-based; conditions: human, HEL cells infected with Varicella-Zoster virus
Method in brief: (§3)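 In the HEL cultures used for the antiviral assays, cell morphology was examined microscopically across varying compound concentrations. MCC is the minimum concentration causing a microscopically detectable alteration of cell morphology.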

Cytomegalovirus [3] = assay: Antiviral activity against Cytomegalovirus Davis infected in HEL cells assessed as reduction in virus plaque formation; format: functional, cell-based; conditions: Human betaherpesvirus 5, Davis, HEL
Method in brief: (§4)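 Confluent HEL fibroblast cultures infected with 100 PFU of HCMV and kept with varying compound concentrations. Plaques scored once plaque formation was complete in untreated infected controls.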

CCRF-CEM = assay: Anti-proliferative activity against human CEM cells measured after 72 hrs by coulter counter method; format: ADME, cell-based; conditions: Homo sapiens, CCRF-CEM, 72 h; method in brief: as §1
HMEC-1 = assay: Anti-proliferative activity against HMEC1 cells by coulter counter method; format: ADME, cell-based, Homo sapiens; conditions: Homo sapiens, HMEC-1
Method in brief: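 HMEC-1 cells at 300,000–500,000 cells/mL, mixed 1:1 by volume with serial dilutions of test compound, incubated at 37 °C. Cell number counted by Coulter counter.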

L1210 = assay: Anti-proliferative activity against mouse L1210 cells measured after 48 hrs by coulter counter method; format: ADME, cell-based; conditions: Mus musculus, L1210, 48 h; method in brief: as §1
Human alphaherpesvirus 3 [4] = assay: Antiviral activity against thymidine kinase deficient Varicella-Zoster virus 07-1 infected in HEL cells assessed as reduction in virus plaque formation; format: functional, cell-based; conditions: Human alphaherpesvirus 3, 07-1, HEL; method in brief: as §2
[5] = Cytotoxicity against HEL cells infected with Cytomegalovirus assessed as alteration in cell morphology by microscopic method; format: cell-based; conditions: human, HEL cells infected with Cytomegalovirus; method in brief: as §3
Cytomegalovirus [6] = assay: Antiviral activity against Cytomegalovirus AD169 infected in HEL cells assessed as reduction in virus plaque formation; format: functional, cell-based; conditions: Human betaherpesvirus 5, AD169, HEL; method in brief: as §4

| SMILES | IC50 (HeLa) [µM] | EC50 (Human alphaherpesvirus 3 [1]) [µM] | MCC [2] [µM] | EC50 (Cytomegalovirus [3]) [µM] | IC50 (CCRF-CEM) [µM] | IC50 (HMEC-1) [µM] | IC50 (L1210) [µM] | EC50 (Human alphaherpesvirus 3 [4]) [µM] | MCC [5] [µM] | EC50 (Cytomegalovirus [6]) [µM] |
| --- | --- | --- | --- | --- | --- | --- | --- | --- | --- | --- |
| CCOP(=O)(OCC)C1CC(Cn2c(=O)n(Cc3ccccc3)c(=O)c3ccccc32)ON1C (mixture of isomers) | 95 | > 100 | > 100 | > 100 | 104 | 222 | 146 | > 100 | 100 | > 100 |
| CCOP(=O)(OCC)C1CC(Cn2c(=O)n(Cc3ccc(F)cc3)c(=O)c3ccccc32)ON1C (mixture of isomers) | 158 | 35.5 | 100 | > 20 | 173 | ≥ 250 | ≥ 250 | 25.2 | 100 | > 20 |
| CCOP(=O)(OCC)C1CC(Cn2c(=O)n(C(=O)c3ccccc3F)c(=O)c3ccccc32)ON1C (mixture of isomers) | > 250 | 29 | > 100 | 63.1 |  | > 250 | > 250 | 25.6 | 100 | > 100 |
| CCOP(=O)(OCC)[C@@H]1C[C@@H](Cn2c(=O)n(Cc3ccccc3F)c(=O)c3ccccc32)ON1Cc1ccccc1 (relative stereo) | 79 | 4 | 20 | > 4 | 98 | 145 | 68 | > 20 | 20 | > 20 |
| CCOP(=O)(OCC)[C@@H]1C[C@@H](Cn2c(=O)n(Cc3ccccc3F)c(=O)c3ccccc32)ON1C (relative stereo) | 74 | > 20 | 100 | 100 | 99 | 189 | 196 | > 20 | 20 | > 100 |
| CCOP(=O)(OCC)[C@H]1C[C@@H](Cn2c(=O)n(Cc3ccccc3F)c(=O)c3ccccc32)ON1C (relative stereo) | 128 | 58.5 | > 100 | 100 | 181 | ≥ 250 | 203 | > 100 | 100 | > 100 |
| CCOP(=O)(OCC)[C@@H]1C[C@@H](Cn2c(=O)n(Cc3cccc(F)c3)c(=O)c3ccccc32)ON1C (relative stereo) | 88 | 55.7 | > 100 | 63.1 | 100 | 152 | 132 | > 100 | > 100 | 76.5 |
| CCOP(=O)(OCC)[C@@H]1C[C@@H](Cn2c(=O)n(Cc3ccc(F)cc3)c(=O)c3ccccc32)ON1C (relative stereo) | 82 | 66.9 | 10 | 100 | 93 | 158 | 126 | > 20 | 100 | > 100 |
| CCOP(=O)(OCC)[C@H]1C[C@@H](Cn2c(=O)n(C(=O)c3ccc(F)cc3)c(=O)c3ccccc32)ON1C (relative stereo) | > 250 | 26.2 | > 100 | > 20 | > 250 | > 250 |  | 24.5 | 100 | > 20 |
| CCOP(=O)(OCC)[C@@H]1C[C@@H](Cn2c(=O)n(C(=O)c3ccccc3F)c(=O)c3ccccc32)ON1C (relative stereo) |  | 36.6 | > 100 | 66.9 | > 250 |  |  | 34.2 | 100 | > 20 |
| CCOP(=O)(OCC)[C@@H]1C[C@@H](Cn2c(=O)n(Cc3ccccc3)c(=O)c3ccccc32)ON1C (relative stereo) | 119 | > 20 | 100 | > 100 | 124 | 235 | 141 | > 20 | 100 | > 100 |
| O=c1[nH]cc(F)c(=O)[nH]1 [FLUOROURACIL] |  |  |  |  |  |  | 0.33 |  |  |  |
